The molecules below were run against T1, Ornithine decarboxylase (Mus musculus) (UniProt P00860) (assay: Inhibition of tumor promoter (TPA) -induced mouse epidermal ornithine decarboxylase (ODC) activity at 17 nmol dose level).
T1 sequence (whole entry): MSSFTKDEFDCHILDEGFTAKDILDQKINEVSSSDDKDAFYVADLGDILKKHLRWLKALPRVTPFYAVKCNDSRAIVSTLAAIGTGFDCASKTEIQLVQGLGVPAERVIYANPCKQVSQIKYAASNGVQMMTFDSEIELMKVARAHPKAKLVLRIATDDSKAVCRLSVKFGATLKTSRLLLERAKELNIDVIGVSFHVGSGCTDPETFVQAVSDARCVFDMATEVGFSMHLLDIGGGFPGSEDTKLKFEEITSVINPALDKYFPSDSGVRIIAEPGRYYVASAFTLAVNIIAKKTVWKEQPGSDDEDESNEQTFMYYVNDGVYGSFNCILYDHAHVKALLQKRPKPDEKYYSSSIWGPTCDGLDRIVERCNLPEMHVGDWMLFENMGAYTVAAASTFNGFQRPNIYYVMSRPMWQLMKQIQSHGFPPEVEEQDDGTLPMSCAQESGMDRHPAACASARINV
Format: functional
In short: (§1)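 Retinoid applied topically to mouse skin 1 h before topical TPA (12-O-tetradecanoylphorbol 13-acetate) to induce epidermal ODC. Dorsal skin from each group of mice was pooled and ODC activity assayed in triplicate. Activity is expressed as % inhibition of TPA-induced ODC relative to TPA-only controls (mean ± SE over groups).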

**Q.** Which inhibition does the source give for `CC1=C(/C=C/C(C)=C\C=C\c2ccccc2O)C(C)(C)CCC1` here?
**A.** Its inhibition is 0%.

**Q.** How did the inhibition turn out when `CCOC(=O)c1ccc(/C=C(C)/C=C/C2=C(C)CCCC2(C)C)cc1C` was run?
**A.** The inhibition was 0%.

**Q.** Which inhibition does the source give for `CCOC(=O)c1ccc(/C=C(C)/C=C/C23OC2(C)CCCC3(C)C)cc1` (stereo unspecified) here?
**A.** Its inhibition is 71%.

**Q.** How did the inhibition turn out when `CC1=C(/C=C/C(C)=C/c2ccc(C(=O)O)cc2)C(C)(C)CCC1` was run?
**A.** Its inhibition is 77%.

**Q.** `CC1=C(/C=C/C(C)=C/C=C/c2ccccc2O)C(C)(C)CCC1` was tested. Which inhibition did it give?
**A.** The inhibition was 25%.

**Q.** Which inhibition does the source give for `CC1=C(/C=C/C(C)=C\c2ccc(C(=O)O)cc2)C(C)(C)CCC1` here?
**A.** Its inhibition is 43%.

**Q.** How did the inhibition turn out when `CC1=C(/C=C/C(C)=C/C=C/c2ccccc2C(=O)O)C(C)(C)CCC1` was run?
**A.** Its inhibition is 7%.

These molecules were tested against T1, Ornithine decarboxylase (Mus musculus) (assay: Inhibition of tumor promoter (TPA) -induced mouse epidermal ornithine decarboxylase (ODC) activity at 170 nmol dose level).
Format: functional
In short: as §1

**Q.** For `CC1=C(/C=C/C(C)=C/c2ccc(C(=O)O)cc2)C(C)(C)CCC1`, which inhibition is on record?
**A.** Its inhibition is 87%.

**Q.** With `CC1=C(/C=C/C(C)=C\c2ccc(C(=O)O)cc2)C(C)(C)CCC1` as the molecule, how does the inhibition read?
**A.** Its inhibition is 64%.

The molecules below were run against T1, Ornithine decarboxylase (Mus musculus) (assay: Inhibition of tumor promoter (TPA) -induced mouse epidermal ornithine decarboxylase (ODC) activity at 1.7 nmol dose level).
Format: functional
In short: as §1

**Q.** How did the inhibition turn out when `CC1=C(/C=C/C(C)=C/c2ccc(C(=O)O)cc2)C(C)(C)CCC1` was run?
**A.** The inhibition was 62%.

**Q.** How did the inhibition turn out when `CC1=C(/C=C/C(C)=C\c2ccc(C(=O)O)cc2)C(C)(C)CCC1` was run?
**A.** The inhibition was 33%.

— ChEMBL document CHEMBL1121834, “Aromatic retinoic acid analogues. Synthesis and pharmacological activity” (J Med Chem, 1981)
